Source: PubChem BioAssay (several laboratories)
Sampled rows, rich in hits. Any-hit rate of the full collection: about 2.3%.
DSG3 Ab inh – human desmoglein-3 autoantibody binding inhibition | P32926 | DSG3-coupled beads, scFv-anti-DSG3-GFP binding, flow cytometry; stronger effect = lower value | binding (percent of control), % at 10 µM | hit rate 0.48% among 310,000;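 active = binding more than 3 SD below its plate's average and above zero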;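 note: hits lower antibody fragment binding to DSG3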
CHT inh – inhibitors of human choline transporter CHT. Q9GZV3. CHT-expressing cells, membrane potential dye, choline response; stronger effect = lower value. B-score at 10 µM. hit rate 0.86% among 310,000;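 active = B-score over 3 SD under the library average, and starting fluorescence ratio not unusually high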;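 note: choline stimulus applied at its EC90 after an EC20 pre-addition; B-score computed on integrated fluorescence ratio after choline addition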
GPR7 antag – antagonists of human GPR7 (neuropeptides B/W receptor 1); P48145; GPR7-expressing cells, fluorescence antagonist assay; inhibition, % at 4.4 µM; hit rate 1.1% among 290,000; AID 1861; in the data active = inhibition above about 16%, passing the limit was not always enough;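 note: cells stimulated with the agonist NPW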
Target sequence (P48145 whole entry, looked up): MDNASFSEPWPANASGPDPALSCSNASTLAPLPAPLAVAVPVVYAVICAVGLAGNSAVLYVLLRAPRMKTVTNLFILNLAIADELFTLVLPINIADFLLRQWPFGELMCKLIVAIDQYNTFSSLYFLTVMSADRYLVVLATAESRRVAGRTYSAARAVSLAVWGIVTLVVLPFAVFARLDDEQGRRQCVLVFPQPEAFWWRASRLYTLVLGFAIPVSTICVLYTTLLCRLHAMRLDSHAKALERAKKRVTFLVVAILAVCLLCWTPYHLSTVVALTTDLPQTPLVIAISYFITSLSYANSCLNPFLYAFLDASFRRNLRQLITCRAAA
CHT allo act – allosterically activates the human high affinity choline transporter. Q9GZV3. CHT-expressing cells, membrane potential dye, choline EC20; stronger effect = higher value; LV-AA mutant CHT in HEK293 cells. B-score at 10 µM. hit rate 0.49% among 310,000. AID 488977;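 active = initial fluorescence not abnormally high and integrated response B-score, plate-corrected, over 3 SD above library mean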
T cell modulator – T cell immune modulators affecting CD8 T cell-vesicle binding. hit rate 0.068% among 330,000. response (vesicle binding), % at 7 µM. AID 2052. 2C CD8+ T cell-vesicle binding, flow cytometry; stronger effect = lower value;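 active = response, share of CD8 T cells binding vesicles, and their 90th percentile fluorescence all below set limits, cut at about 80% in these data, passing the limit was not always enough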;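 note: values below 100% mean blocked vesicle binding to the CD8+ T cells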
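Incubation: binding step 1.5 h, 37 °C, antibody labelling 20 min, ice; system: murine 2C transgenic CD8+ T lymphocytes; technique: cytometric PE anti-B7-1 and Alexa647 anti-CD8 signals after 1% paraformaldehyde fixation; also added: QL9-charged Drosophila Ld/ICAM-1/B7-1 vesicles; control set: naked versus QL9-loaded vesicles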
p-CIP stab down – compounds decreasing mouse p/CIP protein stability; hit rate 0.01% among 290,000; F442A p/CIP-EGFP cells, EGFP fluorescence, 16 h; Q05BA5; decrease of EGFP signal, % at 10 µM;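 active = EGFP signal decrease of at least 30% at 10 µM or well 3 SD below plate mean, unless failing retest; inactive = the rest, including hits failing retest or dose response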
CHT block conf – human CHT inhibition, confirmatory screen; AID 493221; shares compounds with CHT inh; hit rate 70% among 2,400; CHT-expressing cells, choline membrane potential dye; LV-to-AA substituted CHT, HEK293 cells; CHT activity remaining % of control (stronger effect = lower value), % at 10 µM;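 active = choline transporter activity left, mean of duplicates at 10 µM, below buffer-only control mean minus 3 SD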;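 note: depolarization triggered by choline at its EC90 following an EC20 pre-addition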
HEK293 CHT ctr – counter-screen for CHT inhibitors: effect in parental HEK293 cells; shares compounds with CHT inh; hit rate 4% among 2,400; membrane potential ratio readout (active if shifted either direction beyond buffer ±3SD; no single direction) at 10 µM; membrane potential dye, choline response; active = decrease or increase beyond buffer ±3SD; AID 493222;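 note: parental cells lack the transporter so any hit is non-specific; ratio is peak minus trough fluorescence over baseline after EC90 choline challenge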
Numbers stand for hits; n = inactive; x = no result given.

SMILES | DSG3 Ab inh | CHT inh | GPR7 antag | CHT allo act | T cell modulator | p-CIP stab down | CHT block conf | HEK293 CHT ctr
Cc1nc(SCC(=O)NC(=O)NCc2ccco2)nc(C)c1C | n | n | n | n | n | n | x | x
C[C@H]1[C@@H](c2ccccc2)Oc2ccc(Cl)cc2S(=O)(=O)N1Cc1ccc(F)cc1F | n | x | x | x | x | x | x | x
CCN(CC)CCCNC(=O)c1ccccc1NC(=O)C1=CSCCO1 | x | -12 | n | n | n | n | 21% | n
COc1ccc(/C=C\C(=O)O[C@@H]2C(O)C(O[C@@H]3OC(C)[C@H](O[C@@H]4OCC(O[C@H]5O[C@H](CO)[C@@H](O)C(O)C5O)C(O)C4O)C(O)C3O)[C@H](OC(=O)[C@]34CCC(C)(C)C[C@@H]3C3=CCC5[C@@]6(C)CC(O)C(O[C@@H]7OC(CO)C(O)[C@H](O)[C@H]7O)[C@@](C)(C(=O)O)C6CC[C@@]5(C)[C@]3(CO)CC4)O[C@H]2C)cc1 (some centres undefined) | n | x | x | x | n | x | x | x
O=[N+]([O-])c1cc([N+](=O)[O-])c2oc(-c3ccccc3)c(Br)c2c1O | n | x | n | x | x | n | x | x
CC(C)c1nc(C(=O)N2CCCC(N3CCN(c4cccc(Cl)c4)CC3)C2)cs1 (centres undefined) | n | -12 | n | n | n | n | 2.6% | n
Cc1ccc(/C=N/NC(=O)c2ccccc2OCc2ccc(F)cc2)o1 | n | n | n | n | n | n | x | x
Cc1cc(C)c2cc(C=O)c(Cl)nc2c1 | n | -6.14 | n | n | n | n | n | n
CC(C)(C)OC(=O)N1CCc2onc(-c3ccccc3F)c2C1=O | n | x | x | x | x | x | x | x
Cc1onc(-c2ccccc2Cl)c1C(=O)Nc1nnc(-c2cccc([N+](=O)[O-])c2)s1 | n | -6.9 | n | n | n | n | 51.4% | n
O=C1C(=O)N(CCN2CCOCC2)C(c2cccnc2)/C1=C(/O)c1ccc(Cl)cc1 (centres undefined) | n | -9.5 | n | n | n | n | n | n
C=Cn1cc[n+](CC(=O)c2ccc(Br)cc2)c1 | n | -6.8 | n | n | n | n | 30% | n
CNc1nc(-c2ccc3c(c2)CCN3C(=O)c2cccc(F)c2)cs1 | n | -5.2 | n | n | n | n | n | n
Cn1cnnc1SCC(=O)NCCC(c1ccccc1)c1ccccc1 | x | n | n | n | n | n | x | x
O=C(NNc1ccc([N+](=O)[O-])cc1[N+](=O)[O-])c1ccco1 | n | -7.5 | n | n | n | n | 67% | n
O=C(Nc1ccc(S(=O)(=O)Nc2ccccn2)cc1)c1ccc(Cl)cc1Cl | n | -12.2 | n | n | n | n | -0.5% | n
O=C(NCCCN1CCCC1)c1ccc2c(c1)N(Cc1ccccc1)CCS2 | n | -5.4 | n | n | n | n | 36% | 4
Cn1c(SCc2nc(-c3ccccc3)no2)nnc1-c1cccs1 | n | n | n | n | n | n | x | x
Cn1c(=O)c2[nH]c(CCCCCCCc3nc4ccccc4[nH]3)nc2n(C)c1=O | n | x | x | x | x | x | x | x
C#CC[N+]1(CC#Cc2cccc(C)c2)CCCCC1 | n | -6.7 | n | n | n | n | 39% | n
Cc1cc(C)c2c(c1)CC(C)(C)CC2=O | n | x | x | x | x | x | x | x
CCCn1c(=O)c2c(nc3n2CCCN3CCc2ccc(OC)c(OC)c2)n(C)c1=O | n | -5.2 | n | n | n | n | 70% | n
CCCc1nnc(NC(=O)c2nc(S(=O)(=O)Cc3ccc(C)cc3)ncc2Cl)s1 | n | -7.4 | n | n | n | n | 7.6% | n
CC[C@H](C)[C@H](NC(=O)c1ccc(Cl)cc1)C(=O)OCC(=O)c1ccc2c(c1)NC(=O)CO2 | n | -5.71 | n | n | n | n | 31.7% | n
O=C(CCN1CCOCC1)c1ccc2c(c1)OCCO2 | n | -5.2 | n | n | n | n | n | n
CCn1c(COc2ccc(=O)n(-c3ccccc3)n2)nnc1SCc1ccc(OC)cc1 | x | -5.3 | n | n | n | n | n | n
Oc1cccc(/C=N/NC(=S)Nc2cccnc2)c1O | n | n | n | n | n | n | x | x
